Measurements from ChEMBL document CHEMBL3616436, “Synthesis, cytotoxicity and antimicrobial activity of thiourea derivatives incorporating 3-(trifluoromethyl)phenyl moiety” (Eur J Med Chem, 2015).
Converted amounts (≈) assume the structure as drawn. The source made the active and inactive calls. The calls are words filed in the database; no cut-off is given here.

Columns and labels:
[1] = Cytotoxicity against African green monkey Vero 76 cells assessed as cell viability after 48 to 96 hrs by crystal violet staining; type: cell-based; conditions: chlorocebus sabaeus
[2] = Cytotoxicity against human MT4 cells; type: cell-based
[3] = tested on: Vesicular stomatitis virus; test: Antiviral activity against Vesicular stomatitis virus ATCC VR 1540 infected in African green monkey Vero 76 cells assessed as reduction of virus-plaque formation after 2 days by crystal violet staining; type: functional, organism-based; conditions: ATCC VR 1540, Vero, 48 h
[4] = tested on: Human immunodeficiency virus 1; test: Antiviral activity against HIV1 3B infected in human MT4 cells assessed as protection against virus-induced cytopathogenicity by MTT assay; type: functional, organism-based; conditions: Human immunodeficiency virus 1, 3B
[5] = Cytotoxicity against bovine MDBK cells assessed as cell viability after 48 to 96 hrs by MTT assay; type: cell-based, Bos taurus; conditions: cattle
[6] = Antiviral activity against Bovine viral diarrhea virus 1-NADL ATCC VR-534 infected in MDBK cells assessed as protection against virus-induced cytopathogenicity after 3 to 4 days by MTT assay; type: functional, cell-based; conditions: Bovine viral diarrhea virus isolates and strains, ATCC VR-534, MDBK
Outline: (§1)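 Cells seeded in 96-well plates (BHK 5x10^4, MDBK 3x10^4 cells/well), grown overnight to confluence, infected at m.o.i. 0.01 (BHK for Reo-1, MDBK for BVDV); serial compound dilutions in maintenance medium with 0.5% inactivated FBS added after 1 h; viability by MTT after 3–4 days at 37°C; EC50 for 50% protection by linear regression.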

[7] = Cytotoxicity against BHK cells assessed as cell viability after 48 to 96 hrs by MTT assay; type: cell-based, Mesocricetus auratus; conditions: hamster
Yellow fever virus = test: Antiviral activity against Yellow fever virus 17D infected in BHK cells assessed as protection against virus-induced cytopathogenicity after 3 to 4 days by MTT assay; type: functional, cell-based
[8] = tested on: Mammalian orthoreovirus 1; test: Antiviral activity against Reovirus type-1 ATCC VR-214 infected in BHK cells assessed as protection against virus-induced cytopathogenicity after 3 to 4 days by MTT assay; type: functional, cell-based; conditions: Mammalian orthoreovirus 1, ATCC VR-214, BHK; outline: as §1
Coxsackievirus B5 = test: Antiviral activity against Human coxsackievirus B5 ATCC VR-29 infected in African green monkey Vero 76 cells assessed as reduction of virus-plaque formation after 3 days by crystal violet staining; type: functional, organism-based; conditions: Enterovirus B, ATCC VR-29, Vero, 72 h
Outline: (§2)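 Plaque reduction: Vero-76 at 2x10^5 cells/well grown to confluent monolayers, infected 2 h at 50–100 PFU/well; after removing unadsorbed virus, overlay of D-MEM, 1% inactivated FBS, 0.75% methylcellulose with or without serial compound dilutions; 3 days at 37°C, fixed and stained with crystal violet in 50% ethanol, plaques counted; EC50 by linear regression.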

Poliovirus 1 = test: Antiviral activity against Poliovirus type 1 ATCC VR-1562 infected in African green monkey Vero 76 cells assessed as reduction of virus-plaque formation after 2 days by crystal violet staining; type: functional, organism-based; conditions: Enterovirus C, ATCC VR-1562, Vero, 48 h
Vaccinia virus = test: Antiviral activity against Human Vaccinia virus ATCC VR-1549 infected in African green monkey Vero 76 cells assessed as reduction of virus-plaque formation after 3 days by crystal violet staining; type: functional, organism-based; conditions: Orthopoxvirus vaccinia, ATCC VR-1549, Vero, 72 h
Human alphaherpesvirus 1 = test: Antiviral activity against Human herpesvirus 1 KOS ATCC VR-1493 infected in African green monkey Vero 76 cells assessed as reduction of virus-plaque formation after 3 days by crystal violet staining; type: functional, organism-based; conditions: Human alphaherpesvirus 1, KOS ATCC VR1493, Vero, 72 h; outline: as §2
Staphylococcus aureus [9] = test: Antimicrobial activity against Staphylococcus aureus NCTC 4163 at 400 ug after 18 hrs by disc-diffusion method; type: functional; conditions: NCTC 4163, 18 h, read-out: IZ
Outline: (§3)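 Disc diffusion on Mueller-Hinton II agar per CLSI; 9 mm paper discs loaded with 400 µg compound from DMSO solution, dried, placed on agar; growth inhibition zone diameter read after 18 h at 35°C.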

Staphylococcus aureus [10] = test: Antimicrobial activity against Staphylococcus aureus ATCC 25923 at 400 ug after 18 hrs by disc-diffusion method; type: functional; conditions: ATCC 25923, 18 h, read-out: IZ; outline: as §3
Staphylococcus aureus [11] = test: Antimicrobial activity against Staphylococcus aureus ATCC 6538 at 400 ug after 18 hrs by disc-diffusion method; type: functional; conditions: ATCC 6538, 18 h, read-out: IZ; outline: as §3
Staphylococcus aureus [12] = test: Antimicrobial activity against Staphylococcus aureus ATCC 29213 at 400 ug after 18 hrs by disc-diffusion method; type: functional; conditions: ATCC 29213, 18 h, read-out: IZ; outline: as §3
[13] = tested on: Staphylococcus epidermidis; test: Antimicrobial activity against Staphylococcus epidermidis ATCC 12228 at 400 ug after 18 hrs by disc-diffusion method; type: functional; conditions: ATCC 12228, 18 h, read-out: IZ; outline: as §3
[14] = tested on: Staphylococcus epidermidis; test: Antimicrobial activity against Staphylococcus epidermidis ATCC 35984 at 400 ug after 18 hrs by disc-diffusion method; type: functional; conditions: ATCC 35984, 18 h, read-out: IZ; outline: as §3
Bacillus subtilis = test: Antimicrobial activity against Bacillus subtilis ATCC 6633 at 400 ug after 18 hrs by disc-diffusion method; type: functional; conditions: ATCC 6633, 18 h, read-out: IZ; outline: as §3
Bacillus cereus = test: Antimicrobial activity against Bacillus cereus ATCC 11778 at 400 ug after 18 hrs by disc-diffusion method; type: functional; conditions: ATCC 11778, 18 h, read-out: IZ; outline: as §3
Enterococcus hirae = test: Antimicrobial activity against Enterococcus hirae ATCC 10541 at 400 ug after 18 hrs by disc-diffusion method; type: functional; outline: as §3
Enterococcus faecalis = test: Antimicrobial activity against Enterococcus faecalis ATCC 29212 at 400 ug after 18 hrs by disc-diffusion method; type: functional; conditions: ATCC 29212, 18 h, read-out: IZ; outline: as §3
Micrococcus luteus [15] = test: Antimicrobial activity against Micrococcus luteus ATCC 10240 at 400 ug after 18 hrs by disc-diffusion method; type: functional; conditions: ATCC 10240, 18 h, read-out: IZ; outline: as §3
Micrococcus luteus [16] = test: Antimicrobial activity against Micrococcus luteus ATCC 9341 at 400 ug after 18 hrs by disc-diffusion method; type: functional; conditions: ATCC 9341, 18 h, read-out: IZ; outline: as §3
Proteus vulgaris = test: Antimicrobial activity against Proteus vulgaris NCTC 4635 at 400 ug after 18 hrs by disc-diffusion method; type: functional; outline: as §3
Staphylococcus aureus [17] = test: Antimicrobial activity against Staphylococcus aureus NCTC 4163 after 18 hrs by twofold serial microdilution method; type: functional; conditions: NCTC 4163, 18 h
Staphylococcus aureus [18] = test: Antimicrobial activity against Staphylococcus aureus ATCC 25923 after 18 hrs by twofold serial microdilution method; type: functional; conditions: ATCC 25923, 18 h
Staphylococcus aureus [19] = test: Antimicrobial activity against Staphylococcus aureus ATCC 6538 after 18 hrs by twofold serial microdilution method; type: functional; conditions: ATCC 6538, 18 h
Staphylococcus aureus [20] = test: Antimicrobial activity against Staphylococcus aureus ATCC 29213 after 18 hrs by twofold serial microdilution method; type: functional; conditions: ATCC 29213, 18 h
[21] = tested on: Staphylococcus epidermidis; test: Antimicrobial activity against Staphylococcus epidermidis ATCC 12228 after 18 hrs by twofold serial microdilution method; type: functional; conditions: ATCC 12228, 18 h
[22] = tested on: Staphylococcus epidermidis; test: Antimicrobial activity against Staphylococcus epidermidis ATCC 35984 after 18 hrs by twofold serial microdilution method; type: functional; conditions: ATCC 35984, 18 h
[23] = tested on: Mycobacterium tuberculosis; test: Antimycobacterial activity against Mycobacterium tuberculosis H37Rv ATCC 25618; type: functional
Outline: (§4)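 Classical test-tube successive-dilution method in Youmans' modification of Proskauer and Beck liquid medium with 10% bovine serum. Inoculum came from 14-day cultures. DMSO stock was 10 mg/mL, diluted geometrically in medium. Tubes were incubated at 37 °C. Concentrations tested were 3.1, 6.2, 12.5, 25, 50 and 100 µg/ml. MIC is the minimum concentration inhibiting growth relative to compound-free tubes.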

[24] = tested on: Mycobacterium tuberculosis; test: Antimycobacterial activity against drug-sensitive Mycobacterium tuberculosis Spec. 192; type: functional; outline: as §4

## O=c1cnn([C@@H]2O[C@H](CO)[C@@H](O)[C@H]2O)c(=O)[nH]1 [6-AZAURIDINE]
[1]
  CC50: 12 µM

## FC(F)(F)c1cccc(NC(=S)Nc2ccccc2)c1
[2]
  CC50: 39 µM
[3]
  EC50: > 39 µM
[4]
  EC50: > 39 µM
[5]
  CC50: 49 µM
[6]
  EC50: > 49 µM
[7]
  CC50: 41 µM
Yellow fever virus
  EC50: > 41 µM
[8]
  EC50: > 41 µM
[1]
  CC50: 39 µM
Coxsackievirus B5
  EC50: > 39 µM
Poliovirus 1
  EC50: > 39 µM
Vaccinia virus
  EC50: > 39 µM
Human alphaherpesvirus 1
  EC50: > 39 µM
Staphylococcus aureus [9]
  zone of inhibition at 400 µg/disc: 24 mm
Staphylococcus aureus [10]
  zone of inhibition at 400 µg/disc: 23 mm
Staphylococcus aureus [11]
  zone of inhibition at 400 µg/disc: 21 mm
Staphylococcus aureus [12]
  zone of inhibition at 400 µg/disc: 23 mm
[13]
  zone of inhibition at 400 µg/disc: 23 mm
[14]
  zone of inhibition at 400 µg/disc: 23 mm
Bacillus subtilis
  zone of inhibition at 400 µg/disc: 21 mm
Bacillus cereus
  zone of inhibition at 400 µg/disc: 22 mm
Enterococcus hirae; ATCC 10541, 18 h, read-out: IZ
  zone of inhibition at 400 µg/disc: 25 mm
Enterococcus faecalis
  zone of inhibition at 400 µg/disc: 15 mm
Micrococcus luteus [15]
  zone of inhibition at 400 µg/disc: 22 mm
Micrococcus luteus [16]
  zone of inhibition at 400 µg/disc: 24 mm
Proteus vulgaris; NCTC 4635, 18 h, read-out: IZ
  zone of inhibition at 400 µg/disc: 11 mm
Staphylococcus aureus [17]
  MIC: 16 µg/mL (≈ 54 µM)
Staphylococcus aureus [18]
  MIC: 16 µg/mL (≈ 54 µM)
Staphylococcus aureus [19]
  MIC: 16 µg/mL (≈ 54 µM)
Staphylococcus aureus [20]
  MIC: 16 µg/mL (≈ 54 µM)
[21]
  MIC: 32 µg/mL (≈ 108 µM)
[22]
  MIC: 16 µg/mL (≈ 54 µM)
[23]
  MIC: 50 µg/mL (≈ 169 µM)
[24]
  MIC: 50 µg/mL (≈ 169 µM)

## O=C1Nc2ccc(Cl)cc2[C@@](C#CC2CC2)(C(F)(F)F)O1 [EFAVIRENZ]
[2]
  CC50: 40 µM

## O=C(NC(=S)Nc1cccc(C(F)(F)F)c1)c1ccccc1
[2]
  CC50: > 100 µM
[3]
  EC50: > 100 µM
[4]
  EC50: > 100 µM
[5]
  CC50: > 100 µM
[6]
  EC50: > 100 µM
[7]
  CC50: > 100 µM
Yellow fever virus
  EC50: > 100 µM
[8]
  EC50: > 100 µM
[1]
  CC50: > 100 µM
Coxsackievirus B5
  EC50: > 100 µM
Poliovirus 1
  EC50: > 100 µM
Vaccinia virus
  EC50: > 100 µM
Human alphaherpesvirus 1
  EC50: > 100 µM
Staphylococcus aureus [9]
  zone of inhibition at 400 µg/disc: 17 mm
Staphylococcus aureus [10]
  zone of inhibition at 400 µg/disc: 17 mm
Staphylococcus aureus [11]
  zone of inhibition at 400 µg/disc: 17 mm
Staphylococcus aureus [12]
  zone of inhibition at 400 µg/disc: 17 mm
[13]
  zone of inhibition at 400 µg/disc: 17 mm
[14]
  zone of inhibition at 400 µg/disc: 16 mm
Bacillus subtilis
  zone of inhibition at 400 µg/disc: 17 mm
Bacillus cereus
  zone of inhibition at 400 µg/disc: 14 mm
Enterococcus hirae
  inhibition zone (IZ): inactive
Enterococcus faecalis
  zone of inhibition at 400 µg/disc: 12 mm
Micrococcus luteus [15]
  zone of inhibition at 400 µg/disc: 19 mm
Micrococcus luteus [16]
  zone of inhibition at 400 µg/disc: 17 mm
Proteus vulgaris
  inhibition zone (IZ): inactive
Staphylococcus aureus [17]
  MIC: 32 µg/mL (≈ 98.7 µM)
Staphylococcus aureus [18]
  MIC: 32 µg/mL (≈ 98.7 µM)
Staphylococcus aureus [19]
  MIC: 32 µg/mL (≈ 98.7 µM)
Staphylococcus aureus [20]
  MIC: 32 µg/mL (≈ 98.7 µM)
[21]
  MIC: 64 µg/mL (≈ 197 µM)
[22]
  MIC: 64 µg/mL (≈ 197 µM)
[23]
  MIC: > 100 µg/mL
[24]
  MIC: > 100 µg/mL

## NNC(=O)c1ccncc1 [ISONIAZID]
[23]
  MIC: 6.25 µg/mL (≈ 45.6 µM)
[24]
  MIC: 12.5 µg/mL (≈ 91.1 µM)

## COc1c(C)c2c(c(O)c1C/C=C(\C)CCC(=O)O)C(=O)OC2 [MYCOPHENOLIC ACID]
[1]
  CC50: > 100 µM

## C[C@@]1(O)[C@H](O)[C@@H](CO)O[C@H]1n1cnc2c(=O)[nH]c(N)nc21 [2'-B-METHYL-GUANOSINE]
[5]
  CC50: > 10 µM
[6]
  EC50: 1.1 µM
[7]
  CC50: > 100 µM
Yellow fever virus
  EC50: 1.9 µM

## Nc1nc2c(ncn2COCCO)c(=O)[nH]1 [ACYCLOVIR]
[1]
  CC50: 13 µM

## FC(F)(F)c1cccc(NC(=S)Nc2ccc(Cl)c(Cl)c2)c1
[2]
  CC50: 9 µM
[5]
  CC50: 10 µM
[7]
  CC50: 9.5 µM
[1]
  CC50: 16 µM

## C[C@@]1(O)[C@H](O)[C@@H](CO)O[C@H]1n1ccc(N)nc1=O
[7]
  CC50: > 10 µM
[8]
  EC50: 16 µM
[1]
  CC50: > 100 µM
Coxsackievirus B5
  EC50: 18 µM
Poliovirus 1
  EC50: 7.3 µM
